“And” between values parts separate entries of the source, which are not always exact repeats. Equal entries are not always repeated.
How the values were obtained:
[1] = target: T1, Estrogen receptor (Mus musculus) (UniProt O08537+P19785); assay: (§1) Estrogenic activity as Uterus dry weight (mg)/body weight (g) *100 in mice with 0.4 ug estrone; format: functional, tissue-based
In short: (§2)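 Immature mice given 0.4 µg estrone per animal sc on three consecutive days. Control animals got vehicle. Killed 24 h after the last injection. Uteri fixed in Bouin, dried at 100 °C for 24 h and weighed. Result expressed as uterine dry weight (mg)/body weight (g) ×100, mean of 10 animals ± SD.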

[2] = target: T1, Estrogen receptor (Mus musculus); assay: as §1; format: functional, tissue-based; in short: as §2; remark: listed apart in the source
[3] = target: T1, Estrogen receptor (Mus musculus); assay: Anti-estrogenic activity as Uterus dry weight (mg)/body weight (g) *100 in mice at 1 ug; format: functional, tissue-based
In short: (§3)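 Immature mice, sc injection on three consecutive days of test compound together with a standard 0.4 µg estrone per animal and day. Dose per animal. Control animals got vehicle. Killed 24 h after the last injection. Uteri Bouin-fixed, cleaned, washed in alcoholic LiCl, dried at 100 °C for 24 h and weighed. Read-out is uterine dry weight (mg)/body weight (g) ×100, mean of 10 animals ± SD.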

[4] = target: T1, Estrogen receptor (Mus musculus); assay: Anti-estrogenic activity as Uterus dry weight (mg)/body weight (g) *100 in mice at 125 ug; format: functional, tissue-based; in short: as §3
[5] = target: T1, Estrogen receptor (Mus musculus); assay: Anti-estrogenic activity as Uterus dry weight (mg)/body weight (g) *100 in mice at 25 ug; format: functional, tissue-based; in short: as §3
[6] = target: T1, Estrogen receptor (Mus musculus); assay: Anti-estrogenic activity as Uterus dry weight (mg)/body weight (g) *100 in mice at 5 ug; format: functional, tissue-based; in short: as §3
[7] = target: T1, Estrogen receptor (Mus musculus); assay: Percent inhibition of estrone-stimulated uterine growth in mice; format: functional; set-up: concentration or dose not given beside the values; conditions: concentration not given here
In short: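 Mouse antiuterotrophic test. Immature mice injected sc on three consecutive days with 0.4 µg estrone plus increasing doses per animal of test compound. Dry uterine weight/body weight ×100 determined 24 h after the last injection, 10 animals per group. Inhibition (%) = 100 − [(E_S,T − E_V)/(E_S − E_V)] ×100, where E_S is estrone alone and E_V is vehicle. Significance by Mann-Whitney U-test.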

[8] = target: T1, Estrogen receptor (Mus musculus); assay: Estrogenic activity as Uterus dry weight (mg)/body weight (g) *100 in mice at 5 ug
[9] = target: T1, Estrogen receptor (Mus musculus); assay: Estrogenic activity as Uterus dry weight (mg)/body weight (g) *100 in mice at 25 ug
[10] = target: T1, Estrogen receptor (Mus musculus); assay: Estrogenic activity as Uterus dry weight (mg)/body weight (g) *100 in mice at 625 ug
[11] = target: Estrogen receptor (Bos taurus) (UniProt Q9XSB5+P49884); assay: Relative binding affinity for the calf uterine estrogen receptor by 17-beta-[3H]-estradiol displacement.; format: protein assay
In short: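 Calf uterine cytosol (105000g supernatant, 3 mg/mL protein final) in Tris-EDTA-NaN3 buffer, pH 7.5. Incubated with 5 nM 17β-[3H]estradiol and 10^-9–10^-5 M competitor for 18 h at 4 °C. Dextran-coated charcoal added for 90 min, then supernatant radioactivity counted. Nonspecific binding taken with 5 µM estradiol. RBA = molar ratio of estradiol to competitor at 50% displacement ×100.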

[12] = target: T1, Estrogen receptor (Mus musculus); assay: as §1; format: functional, tissue-based; in short: as §2; remark: listed apart in the source
[13] = target: T1, Estrogen receptor (Mus musculus); assay: as §1; format: functional, tissue-based; in short: as §2; remark: listed apart in the source
[14] = target: T1, Estrogen receptor (Mus musculus); assay: Anti-estrogenic activity as Uterus dry weight (mg)/body weight (g) *100 in mice at 250 ug; format: functional, tissue-based; in short: as §3
[15] = target: T1, Estrogen receptor (Mus musculus); assay: Anti-estrogenic activity as Uterus dry weight (mg)/body weight (g) *100 in mice at 625 ug; format: functional, tissue-based; in short: as §3
[16] = target: T1, Estrogen receptor (Mus musculus); assay: Anti-estrogenic activity as Uterus dry weight (mg)/body weight (g) *100 in mice at 75 ug; format: functional, tissue-based; in short: as §3
MCF7 [17] = assay: Effect on [3H]thymidine incorporation into estrogen receptor positive MCF-7 human breast carcinoma cells at 10e-5 M (ex 1); format: functional
In short: (§4)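 MCF-7 cells kept in MEM with 5% charcoal-stripped newborn calf serum for two weeks. About 2×10^4 cells per well plated, then one day later exposed to compound in 0.1% ethanol. Ethanol-only controls. Medium changed on day 4. Three days later cells labelled with 1 µCi [3H]thymidine per well for 2 h. TCA-insoluble radioactivity per dish counted, mean of six dishes ± SD, expressed as % T/C.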

MDA-MB-231 [18] = assay: Effect on [3H]thymidine incorporation into estrogen receptor negative MDA-MB 231 human breast carcinoma cells at 1*10e-6 M; format: functional
MDA-MB-231 [19] = assay: Effect on [3H]thymidine incorporation into estrogen receptor negative MDA-MB 231 human breast carcinoma cells at 1*10e-5 M (ex 1); format: functional
MDA-MB-231 [20] = assay: Effect on [3H]thymidine incorporation into estrogen receptor negative MDA-MB 231 human breast carcinoma cells at 5*10e-6 M; format: functional
MCF7 [21] = assay: Effect on [3H]thymidine incorporation into estrogen receptor positive MCF-7 human breast carcinoma cells at 10e-6 M (ex 2)
MCF7 [22] = assay: Effect on [3H]thymidine incorporation into estrogen receptor positive MCF-7 human breast carcinoma cells at 10e-7 M (ex 2)
MCF7 [23] = assay: Effect on [3H]thymidine incorporation into estrogen receptor positive MCF-7 human breast carcinoma cells at 10e-7 M (ex 1); format: functional; in short: as §4
MCF7 [24] = assay: Effect on [3H]thymidine incorporation into estrogen receptor positive MCF-7 human breast carcinoma cells at 10e-6 M (ex 1); format: functional; in short: as §4
MCF7 [25] = assay: Effect on [3H]-thymidine incorporation into estrogen receptor positive MCF-7 human breast carcinoma cells at 10e-7 M (ex 1); format: functional; in short: as §4
MCF7 [26] = assay: Effect on [3H]-thymidine incorporation into estrogen receptor positive MCF-7 human breast carcinoma cells at 10e-6 M (exp 1); format: functional; in short: as §4
MCF7 [27] = assay: Effect on [3H]thymidine incorporation into estrogen receptor positive MCF-7 human breast carcinoma cells at 10e-6 M (ex 2); format: functional; in short: as §4
MCF7 [28] = assay: Effect on [3H]thymidine incorporation into estrogen receptor positive MCF-7 human breast carcinoma cells at 10e-7 M (experiment 2); format: functional; in short: as §4
[29] = in the assay text read “Estrogenic activity” for “Anti-estrogenic activity”

T1 sequence (O08537 whole entry, looked up): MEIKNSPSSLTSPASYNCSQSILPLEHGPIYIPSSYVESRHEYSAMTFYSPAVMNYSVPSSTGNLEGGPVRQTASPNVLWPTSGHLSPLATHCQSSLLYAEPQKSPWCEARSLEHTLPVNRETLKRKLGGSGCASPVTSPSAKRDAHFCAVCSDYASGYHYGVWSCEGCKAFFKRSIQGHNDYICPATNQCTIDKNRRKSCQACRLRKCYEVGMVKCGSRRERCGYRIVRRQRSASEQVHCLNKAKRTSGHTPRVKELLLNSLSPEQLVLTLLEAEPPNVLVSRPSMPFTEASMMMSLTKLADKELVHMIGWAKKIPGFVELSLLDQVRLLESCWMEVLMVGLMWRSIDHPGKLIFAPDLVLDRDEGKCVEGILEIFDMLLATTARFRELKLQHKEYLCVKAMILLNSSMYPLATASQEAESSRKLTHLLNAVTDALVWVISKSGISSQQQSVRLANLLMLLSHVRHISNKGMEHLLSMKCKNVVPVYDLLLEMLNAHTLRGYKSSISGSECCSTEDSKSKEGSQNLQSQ
T1 sequence (P19785 whole entry, looked up): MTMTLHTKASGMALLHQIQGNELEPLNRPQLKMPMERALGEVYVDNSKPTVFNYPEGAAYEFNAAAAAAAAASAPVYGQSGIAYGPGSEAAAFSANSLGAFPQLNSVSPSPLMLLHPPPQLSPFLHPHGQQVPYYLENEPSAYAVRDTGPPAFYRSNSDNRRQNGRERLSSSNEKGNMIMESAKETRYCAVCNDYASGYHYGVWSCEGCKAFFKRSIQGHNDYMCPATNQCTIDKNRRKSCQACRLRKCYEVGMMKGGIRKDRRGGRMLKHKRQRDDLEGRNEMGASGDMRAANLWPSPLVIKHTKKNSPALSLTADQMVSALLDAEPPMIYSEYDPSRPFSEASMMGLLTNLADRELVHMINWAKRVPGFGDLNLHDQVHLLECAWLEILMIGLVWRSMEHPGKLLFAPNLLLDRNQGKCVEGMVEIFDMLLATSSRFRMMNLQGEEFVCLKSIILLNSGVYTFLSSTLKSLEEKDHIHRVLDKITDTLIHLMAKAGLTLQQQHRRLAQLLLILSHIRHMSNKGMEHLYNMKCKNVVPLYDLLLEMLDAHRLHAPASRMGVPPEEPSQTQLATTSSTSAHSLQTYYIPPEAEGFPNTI

`CC(=O)Oc1ccc(-c2c(C)c3ccc(OC(C)=O)cc3n2-c2ccccc2)cc1` was tested, and the Activity [1] was 42, the Activity [2] was 42 and the Activity [3] was 43.2. The Activity [4] was 32.4, the Activity [4, 29] was 26.4 and the Activity [5] was 43.5. The Activity [6] was 41, the inhibition [7] was 33% and the Activity [8] was 13.4. For the same compound, the Activity [9] was 17.8 and the Activity [10] was 34.8.

With `Cc1c(-c2ccc(O)cc2)n(Cc2ccc(Cl)cc2)c2ccc(O)cc12` the relative binding affinity (RBA) [11] was 8.

With `CC(=O)Oc1ccc(-c2c(C)c3cc(OC(C)=O)ccc3n2Cc2ccccc2)cc1` the Activity [12] was 48.2, the Activity [2] was 47.4 and the Activity [3] was 49.9. For the same compound, the Activity [4] was 34.7, the Activity [4, 29] was 30.7 and the Activity [5] was 42.8. The Activity [6] was 48.7, the inhibition [7] was 17% and < 42% and the Activity [8] was 13.3. For the same compound, the Activity [9] was 22.6 and the Activity [10] was 38.1.

With `Cc1c(-c2ccc(O)cc2)n(CCc2ccccc2)c2ccc(O)cc12` the relative binding affinity (RBA) [11] was 2.

In the case of `CC(=O)Oc1ccc(-c2c(C)c3cc(OC(C)=O)ccc3n2Cc2ccc(C)cc2)cc1`, the Activity [1] is reported as 46.5 and 47.8, the Activity [3] is reported as 49.2 and the Activity [4] is reported as 36. For the same compound, the Activity [4, 29] was 32.9, the Activity [5] was 42.5 and the Activity [6] was 46.3. For the same compound, the inhibition [7] was 16% and < 35%, the Activity [8] was 14.4 and the Activity [9] was 20.3. For the same compound, the Activity [10] was 40.

`Cc1c(-c2ccc(O)cc2)n(-c2ccccc2)c2cc(O)ccc12` showed a relative binding affinity (RBA) [11] of 7.5.

Work on `Cc1c(-c2ccc(O)cc2)n(Cc2c(Cl)cccc2Cl)c2ccc(O)cc12` yielded a relative binding affinity (RBA) [11] of 3.6.

In the case of `CC(=O)Oc1ccc(-c2c(C)c3ccc(OC(C)=O)cc3n2Cc2ccccc2)cc1`, the Activity [13] is reported as 48.2, the Activity [2] is reported as 46.5 and the Activity [3] is reported as 54.2. It also gave an Activity [4] of 44.6, an Activity [4, 29] of 32.4 and an Activity [5] of 52.1. For the same compound, the Activity [6] was 50.4, the inhibition [7] was 11% and the Activity [8] was 12.3. It also gave an Activity [9] of 17.1 and an Activity [10] of 32.6.

In the case of `CC(=O)Oc1ccc(-c2c(C)c3cc(OC(C)=O)ccc3n2Cc2ccc(C#N)cc2)cc1`, the Activity [1] is reported as 43.7, the Activity [2] is reported as 48.2 and the Activity [4] is reported as 30.5. For the same compound, the Activity [4, 29] was 20, the Activity [5] was 37.9 and the Activity [14] was 30.4. It also gave an Activity [15] of 31.5, an Activity [16] of 34.1 and an Activity [8] of 14. It also gave an Activity [9] of 15.1 and an Activity [10] of 27.4.

`Cc1c(-c2ccc(O)cc2)n(Cc2ccc(O)cc2)c2ccc(O)cc12` gave a relative binding affinity (RBA) [11] of 8.

Compound `Cc1c(-c2ccc(O)cc2)n(Cc2ccccc2Cl)c2ccc(O)cc12` has a relative binding affinity (RBA) [11] of 8.7.

With `Cc1c(-c2ccc(O)cc2)n(Cc2ccccc2)c2ccccc12` the relative binding affinity (RBA) [11] was 0.55.

Compound `Cc1ccc(Cn2c(-c3ccc(O)cc3)c(C)c3cc(O)ccc32)cc1` has a relative binding affinity (RBA) [11] of 11.

`Cc1c(-c2ccc(O)cc2)n(-c2ccccc2)c2ccc(O)cc12` showed a relative binding affinity (RBA) [11] of 9.

`Cc1c(-c2ccc(O)cc2)n(Cc2ccccc2)c2cc(O)ccc12` was tested, and the relative binding affinity (RBA) [11] was 11.

In the case of `Cc1c(-c2ccc(O)cc2)n(C(=O)c2ccccc2)c2ccc(O)cc12`, the relative binding affinity (RBA) [11] is reported as 2.4.

In the case of `Cc1c(-c2ccccc2)n(Cc2ccccc2)c2ccc(O)cc12`, the relative binding affinity (RBA) [11] is reported as 2.6.

For `Cc1c(-c2ccc(O)cc2)n(Cc2ccc(C#N)cc2)c2ccc(O)cc12`, the relative binding affinity (RBA) [11] was 14, the T/C (MCF7 [17]) was 1.3 ×10^4 per dish and the T/C (MDA-MB-231 [18]) was 10.5 ×10^4 per dish. For the same compound, the T/C (MDA-MB-231 [19]) was 11 ×10^4 per dish, the T/C (MDA-MB-231 [20]) was 10.5 ×10^4 per dish and the T/C (MCF7 [21]) was 7.8 ×10^4 per dish. The T/C (MCF7 [22]) was 17.3 ×10^4 per dish.

Compound `COc1ccc(Cn2c(-c3ccc(OC(C)=O)cc3)c(C)c3cc(OC(C)=O)ccc32)cc1` has an Activity [1] of 47.8, an Activity [2] of 52.2 and an Activity [3] of 47.1. It also gave an Activity [4] of 40.1, an Activity [4, 29] of 30.9 and an Activity [5] of 46.8. It also gave an Activity [6] of 47.4, an inhibition [7] of 23% and an Activity [8] of 14.3. The Activity [9] was 14.7 and the Activity [10] was 45.

In the case of `Cc1cccc(Cn2c(-c3ccc(O)cc3)c(C)c3cc(O)ccc32)c1`, the relative binding affinity (RBA) [11] is reported as 6.6.

`Cc1c(-c2ccc(O)cc2)n(Cc2ccccc2)c2ccc(O)cc12` was tested, and the relative binding affinity (RBA) [11] was 16, the T/C (MCF7 [23]) was 20.3 ×10^4 per dish and the T/C (MCF7 [24]) was 17.4 ×10^4 per dish.

In the case of `Cc1c(-c2ccc(O)cc2)n(Cc2cccc(Cl)c2)c2ccc(O)cc12`, the relative binding affinity (RBA) [11] is reported as 5.1.

In the case of `Cc1c(-c2cccc(O)c2)n(Cc2ccccc2)c2ccc(O)cc12`, the relative binding affinity (RBA) [11] is reported as 3.

With `CC/C(=C(\c1ccccc1)c1ccc(OCCN(C)C)cc1)c1ccccc1` [TAMOXIFEN] the T/C (MCF7 [25]) was 4.5 ×10^4 per dish, the T/C (MCF7 [26]) was 2.2 ×10^4 per dish and the T/C (MCF7 [27]) was 5.3 ×10^4 per dish. For the same compound, the T/C (MCF7 [28]) was 6.7 ×10^4 per dish and 10.8 ×10^4 per dish.

Work on `Cc1c(-c2ccc(O)cc2)n(CC2CCCCC2)c2ccc(O)cc12` yielded a relative binding affinity (RBA) [11] of 5.2.

From ChEMBL document CHEMBL1123659, “2-Phenylindoles. Effect of N-benzylation on estrogen receptor affinity, estrogenic properties, and mammary tumor inhibiting activity” (J Med Chem, 1987)
